From PubChem
Compounds with a hit are over-represented: about 2.5% of the library has one in this group of screens.
TCR-CD3 inh: inhibitors of human TCR-CD3 interaction, primary screen, biochemical, fluorescence, TAMRA-labeled TCR probe; T-cell receptor (TCR); inhibition, % at 9.4 µM; actives 0.37% (n = 360,000); in the data active = inhibition above about 19%;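 also: recombinant mutant TCR 2C K166C tagged with TAMRA read by polarization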
HTRA1 inh: HTRA1 serine protease inhibitors, primary screen, biochemical, fluorescence polarization, HTS. actives 0.5% (n = 340,000). recombinant HTRA1, FP-rhodamine activity-based probe. inhibition, % at 5.96 µM. Q92743; in the data active = inhibition above about 36%
PRMT1 FP inh: PRMT1 methyltransferase inhibitors, primary screen, biochemical, fluorescence polarization. Protein arginine N-methyltransferase 1 (Homo sapiens), Q99873. recombinant PRMT1, activity-based probe fluorescence polarization. inhibition, % at 2.79 µM. actives 1.3% (n = 370,000). AID 652257, 2013;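 active = inhibition above about 21% made by adding two undisclosed values, limit read from the data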
SIAE primary: human SIAE inhibitors, primary screen, biochemical, fluorescence polarization, FP-Rh probe, 1536-well HTS. Sialate O-acetylesterase (Homo sapiens), Q9HAT2. inhibition, % at 9.66 µM. AID 1053197, 2014. SIAE FP-Rh probe binding. actives 0.69% (n = 370,000);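 active = inhibition above a cutoff: mean of compounds within the control limits plus 3 SD of those, cut at about 17% in these data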
Target sequence (Q9HAT2 whole entry, looked up): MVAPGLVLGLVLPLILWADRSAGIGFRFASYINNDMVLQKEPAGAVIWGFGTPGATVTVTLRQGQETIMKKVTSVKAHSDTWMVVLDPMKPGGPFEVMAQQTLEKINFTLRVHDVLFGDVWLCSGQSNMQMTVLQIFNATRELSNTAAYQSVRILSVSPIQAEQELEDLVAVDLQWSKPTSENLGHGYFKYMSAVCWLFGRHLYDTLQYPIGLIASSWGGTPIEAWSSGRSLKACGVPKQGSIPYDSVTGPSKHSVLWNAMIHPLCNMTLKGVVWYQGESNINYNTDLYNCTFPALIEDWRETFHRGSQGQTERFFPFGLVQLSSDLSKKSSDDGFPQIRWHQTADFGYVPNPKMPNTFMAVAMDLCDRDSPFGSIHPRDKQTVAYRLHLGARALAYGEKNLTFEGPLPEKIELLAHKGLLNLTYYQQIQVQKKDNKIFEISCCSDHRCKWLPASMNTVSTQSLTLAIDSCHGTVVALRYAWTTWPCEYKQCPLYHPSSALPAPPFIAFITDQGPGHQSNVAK
mABHD4 FP: ABHD4 inhibitors, primary screen, biochemical, fluorescence polarization, mouse; purified mABHD4, FP-Rh probe fluorescence polarization; inhibition, % at 8.92 µM; (Lyso)-N-acylphosphatidylethanolamine lipase (Mus musculus), Q8VD66; AID 720543, 2013; actives 0.54% (n = 370,000);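 active = inhibition exceeding the mean over every tested compound plus 3 SD, cut at about 30% in these data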
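Doses – 8.92 µM, single dose · Material – wild-type mouse ABHD4 protein · Replication – single well per compound (singlicate) · Measure – percent inhibition of probe binding, normalized to plate controls · Schedule – 45 min compound pre-incubation plus 60 min probe step, 25 °C · Detection – fluorescence polarization with parallel and perpendicular emission, 525/598 nm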
mABHD4 conf: ABHD4 inhibitors, retest, confirmation, biochemical, fluorescence polarization, mouse; shares compounds with mABHD4 FP; purified mABHD4, FP-Rh probe fluorescence polarization; inhibition, % at 8.92 µM; actives 55% (n = 1,800); AID 720658, 2013;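 active = mean inhibition across replicates above the hit cutoff set in the primary screen, cut at about 30% in these data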
Each line names hits and unclear results; the compound was inactive in the other large screens (follow-up assays come after a bar, where shown).

Cc1cc(N2CCN(C(=O)Oc3ccc(C(F)(F)F)cc3)CC2)c2ccccc2n1	mABHD4 FP 53 (no result: TCR-CD3 inh, HTRA1 inh) | mABHD4 conf inactive
CC(=O)Oc1cc2c3c(c1)/C(=C1/SC(=S)NC1=O)C(=O)N3C(C)(C)C=C2C	mABHD4 FP 61 | mABHD4 conf 101
CCOC(=O)c1c(-c2ccc(C)o2)csc1NC(=O)COC(=O)c1cccs1	none
COc1cc(C2c3sc(=O)[nH]c3SC3C(=O)N(c4ccc(Br)cc4)C(=O)C32)ccc1O (centres undefined)	mABHD4 FP 34 | mABHD4 conf inactive
CCOc1ccccc1N1Cc2cc(C)c(C)cc2C1	none
CCOC(=O)c1c(C)[nH]c(O)c1C=Nc1ccc(Cl)cc1	mABHD4 FP 59 | mABHD4 conf inactive
Cc1ccc(S(=O)(=O)/N=C2\C=C(NS(=O)(=O)c3ccccc3)C(=O)c3ccccc32)c(C)c1	mABHD4 FP 50 | mABHD4 conf 36
COc1ccccc1C/C(N)=N/OC(=O)c1cccc([N+](=O)[O-])c1	none
Cc1cc(C)nc(SCC(=O)NC2=NN=C(c3ccc(Br)cc3)CS2)n1	none
COC(=O)[C@H](Cc1c[nH]c2ccccc12)NCc1cccc(B(O)O)c1	mABHD4 FP 77.3 | mABHD4 conf 61.9
CCN(CC)S(=O)(=O)c1ccc(N/N=C/c2ccccc2OCC(=O)O)c([N+](=O)[O-])c1	mABHD4 FP 35 | mABHD4 conf 44
CCOC(=O)N(C)[C@H]1C[C@H]2c3[nH]c4c(-c5ccc6c(c5)OCO6)cccc4c3CCN2C(=O)[C@H]1[C@H](C)O	none (no result: TCR-CD3 inh, HTRA1 inh)
Nc1[nH]n2c(=O)c3c(nc2c1N=Nc1ccc(Cl)cc1)CCCC3	mABHD4 FP 31.0 | mABHD4 conf 33.5
CCOc1ccc(N2C(=O)C(Cl)=C(Nc3ccccc3O)C2=O)cc1	PRMT1 FP inh 22, mABHD4 FP 34 | mABHD4 conf inactive
CCCCNc1c(-c2ccc(OC)c(SC3CCCCC3)c2)nc2cc(C)ccn12	mABHD4 FP 30.0 | mABHD4 conf 37.0
CCC[C@H]1[C@@H](NC(=O)C2CCCCC2)CC[C@@]23CCCN2C(=O)CCC[C@@H]13	none (no result: TCR-CD3 inh, HTRA1 inh)
CC(=O)Nc1ccc(S(=O)(=O)Nc2nc3ccccc3nc2Nc2ccc(N)cc2)cc1	PRMT1 FP inh 22.8, mABHD4 FP 40.0 | mABHD4 conf inactive
COCCCNC(=O)C[C@H]1C[C@@]2(C(=O)OC)C(=C[C@H](C(C)C)O[C@@H]2C2CC2)N(Cc2ccc3c(c2)OCO3)C1=O	none (no result: TCR-CD3 inh, HTRA1 inh)
COc1ccc(C(=O)N/N=C/c2ccc(OC)c(COc3ccccc3)c2)cc1	none
Cc1cc(-c2ccco2)n(CC(=O)NCc2ccccc2)n1	none
CCSc1nnc([C@H](Cc2ccccc2)NC(=O)OC(C)(C)C)o1	none
Cc1ccc(N=Cc2cc3c(cc2[N+](=O)[O-])OCO3)cc1[N+](=O)[O-]	PRMT1 FP inh 25, mABHD4 FP 42 (no result: HTRA1 inh) | mABHD4 conf 30
Cc1ccc(NC(=S)NNC(=O)c2cnccn2)cc1	mABHD4 FP 52.2 (no result: TCR-CD3 inh, HTRA1 inh) | mABHD4 conf 59.0
CC(C)C1Nc2ccc(C(=O)O)cc2C2C=CCC21 (centres undefined)	mABHD4 FP 45 | mABHD4 conf 38
CCC(C)C(=O)Nc1nc(C)c(-c2csc(Nc3cc(OC)ccc3OC)n2)s1 (centres undefined)	mABHD4 FP 38 | mABHD4 conf 62
Cn1cnnc1SCC(=O)Nc1ccc(Cl)cn1	none
N=c1n(CCN2CCCCC2)c2ccccc2n1CC(=O)c1cccs1	mABHD4 FP 43 | mABHD4 conf inactive
COc1ccc(CCNC2=C(Cl)C(=O)N(CCc3ccccc3)C2=O)cc1OC	none
COC(=O)c1cccc(NC(=O)c2ccc[n+]([O-])c2)c1	none
CC1=CC2(C(Cc3ccccc3)N(CC3CC3)C(=NC(=O)c3ccccc3)N2C(=O)OCc2ccccc2)n2c(=O)n(-c3ccccc3)c(=O)n2C1 (centres undefined)	none (no result: TCR-CD3 inh, HTRA1 inh)
COCc1cc(=O)n2[nH]c(N)nc2n1	none
O=c1ccc2nc3ccccc3sc-2c1	PRMT1 FP inh 21.9, mABHD4 FP 66.2 (no result: HTRA1 inh) | mABHD4 conf 36.8
Nc1[nH]c(C(=O)c2ccccc2)c(-c2ccc(Cl)cc2)c1C(=O)NCCc1c[nH]c2ccccc12	mABHD4 FP 31 (no result: HTRA1 inh) | mABHD4 conf inactive
Cc1ccc(Nc2cc(C)c3c(O)cccc3n2)cc1C	SIAE primary 18, mABHD4 FP 44 | mABHD4 conf 51
CCN(C(=O)CSc1nnc(-c2cccnc2)n1Cc1ccco1)c1ccccc1	none (no result: TCR-CD3 inh, HTRA1 inh)
COc1ccc(-c2nc(N/N=C(\C)c3ccc(O)cc3)c3ccccc3n2)cc1	mABHD4 FP 32 | mABHD4 conf inactive
O=C(NNc1ccccn1)C(=O)NNS(=O)(=O)c1ccc(F)cc1	mABHD4 FP 36 | mABHD4 conf 30
O=C(NNc1ccccn1)C(=O)NNS(=O)(=O)c1ccc(Cl)cc1	mABHD4 FP 58 | mABHD4 conf 55
COCC1CN(CCc2ccc(F)cc2)S(=O)(=O)c2c(F)cccc2O1 (centres undefined)	none (no result: HTRA1 inh)
Nc1[nH]c(C(=O)c2ccc(Br)cc2)c(-c2ccc3ccccc3c2)c1C(=O)NCCc1c[nH]c2ccccc12	mABHD4 FP 30 (no result: HTRA1 inh) | mABHD4 conf 35
Cc1ccc2c(c1)C1CS(=O)(=O)N(CC(C)C)C(=O)N1C2 (centres undefined)	none (no result: TCR-CD3 inh, HTRA1 inh)
Nc1[nH]c(C(=O)c2ccccc2)c(-c2cccc(C(F)(F)F)c2)c1C(=O)NCCc1c[nH]c2ccccc12	mABHD4 FP 31 (no result: HTRA1 inh) | mABHD4 conf inactive
O=[N+]([O-])c1ccc(C=NNc2ccc(S(=O)(=O)O)cc2)cc1	mABHD4 FP 33 | mABHD4 conf 50
CC(=O)OCC(=O)C1CCC2C3CC=C4CC(O)CCC4(C)C3CCC12C (centres undefined)	none
N#Cc1ccccc1S(=O)(=O)N1CCN(CC(O)CN2CCOCC2)CC1 (centres undefined)	mABHD4 FP 38 | mABHD4 conf inactive
CC1=C(C(=O)NCc2ccco2)C2(CCC(C)CC2)OC1=O (centres undefined)	mABHD4 FP 31 | mABHD4 conf inactive
C#CCNC(=O)C[C@H]1C[C@@]2(C(=O)OC)C(=C[C@H](COCc3ccccc3)O[C@@H]2C)N(Cc2ccc(Cl)cc2Cl)C1=O	none (no result: TCR-CD3 inh, HTRA1 inh)
COC(=O)c1c(C)oc2ccc(N(C(C)=O)S(=O)(=O)c3ccccc3)cc12	none
CCCC1OC23CCCCC2C(C#N)(C(=N)O3)C1(C#N)C#N (centres undefined)	none
C/C(=N\Nc1nc2ccccc2[nH]1)c1ccc(Cl)s1	mABHD4 FP 31 | mABHD4 conf inactive
CCn1c(=O)[nH]n(C/C(C)=C\c2c[n+](Cc3ccc4c(c3)OCO4)c(N)[nH]2)c1=O	none (no result: TCR-CD3 inh, HTRA1 inh)
O=C(c1cc(C2CC2)on1)N(C1CCCCC1)C1CCOCC1	none (no result: TCR-CD3 inh, HTRA1 inh)
CC(=O)N1C[C@H]2CON(C)[C@H]2C[C@H]1c1ccccc1-c1ccccc1	none (no result: HTRA1 inh)
